Experimental data taken from ChEMBL document CHEMBL3421596, “A facile synthesis and microtubule-destabilizing properties of 4-(1H-benzo[d]imidazol-2-yl)-furazan-3-amines” (Eur J Med Chem, 2015).
Active and inactive are the calls of the source. The calls are words filed in the database; no cut-off is given here.

Experiments:
[1] = Cytotoxicity against human NCI60 cells assessed as cell growth at 10 uM; type: functional; conditions: read-out: Activity
How it was run: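 NCI60 panel screened by the NCI Developmental Therapeutics Program at a single 10 µM concentration; mean cell growth percent reported.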

Paracentrotus lividus [2] = assay: Antiproliferative activity in sea urchin embryo assessed as antimitotic activity by measuring cleavage arrest exposed for 8 to 20 mins after fertilization and 45 to 55 mins before first mitotic cycle completion measured 2.5 to […] after fertilization; type: functional
Paracentrotus lividus [3] = assay: Antiproliferative activity in sea urchin embryo assessed as destabilization of microtubule by measuring embryo spinning after 15 mins to 20 hrs; type: functional
Paracentrotus lividus [4] = assay: Antiproliferative activity in sea urchin embryo assessed as antimitotic activity by measuring cleavage alteration exposed for 8 to 20 mins after fertilization and 45 to 55 mins before first mitotic cycle completion measured 2.5 to […] after fertilization; type: functional
[5] = Cytotoxicity against human NCI60 cells; type: functional
Paracentrotus lividus [6] = assay: Antiproliferative activity in sea urchin embryo assessed as destabilization of microtubule by tuberculate eggs after 15 mins to 20 hrs; type: functional, organism-based
Tubulin = Tubulin (Bos taurus, UniProt Q6B856+Q862L2+Q862F3); assay: Inhibition of bovine tubulin polymerization by turbidity assay; type: protein assay
RXF 393 = assay: Cytotoxicity against human RXF393 cells; type: functional
MDA-MB-435 = assay: Cytotoxicity against human MDA-MB-435 cells; type: functional
SF-539 = assay: Cytotoxicity against human SF539 cells; type: functional
[7] = Cytotoxicity against human OVCAR8 cells; type: functional
[8] = Cytotoxicity against human OVCAR3 cells; type: functional
[9] = Cytotoxicity against human NCI-ADR-RES cells; type: functional

SMILES | growth at 10 µM [1] [%] | EC (Paracentrotus lividus [2]) [µM] | EC (Paracentrotus lividus [3]) [µM] | EC (Paracentrotus lividus [4]) [µM] | also measured
CC(C)(C)c1ccc(Cn2c(-c3nonc3N)nc3ccccc32)cc1 | 67.4 | >4 | >4 | >4 | –
Nc1nonc1-c1nc2ccccc2n1CC(=O)Nc1ccc(F)c(Cl)c1 | 70.5 | >4 | >4 | 2 | –
Cc1ccc(Cn2c(-c3nonc3N)nc3ccccc32)cc1 | 70.4 | – | – | – | –
Nc1nonc1-c1nc2cc3ccccc3cc2[nH]1 | – | 4 | >4 | 0.5 | –
N#Cc1ccc2[nH]c(-c3nonc3N)nc2c1 | 107 | >4 | >4 | >4 | –
Nc1nc(Cn2c(-c3nonc3N)nc3ccccc32)nc(N2CCCCC2)n1 | 87.7 | >4 | >4 | 4 | –
Nc1nonc1-c1nc2ccccc2n1CC(=O)NCc1ccc(F)cc1 | 102 | >4 | >4 | 4 | –
C=CCn1c(-c2nonc2NC(C)=O)nc2ccccc21 | 96.5 | >4 | >4 | >4 | –
CCOc1ccc(Cn2c(-c3nonc3N)nc3ccccc32)cc1OCC | 81 | >4 | >4 | >4 | –
Nc1nonc1-c1nc2ccccc2n1Cc1ccc(F)cc1 | – | >4 | >4 | 2 | GI50 [5]: 8910 nM
CN(C)c1nc(N)nc(Cn2c(-c3nonc3N)nc3ccccc32)n1 | 80.8 | >4 | >4 | 2 | –
Nc1nonc1-c1nc2ccccc2n1CCO | 102 | – | – | – | –
COc1cccc(Cn2c(-c3nonc3NC(C)=O)nc3ccccc32)c1 | – | >4 | >4 | 1 | GI50 [5]: 3980 nM
Cc1ccc(NC(=O)Cn2c(-c3nonc3NC(=O)c3ccc(F)cc3)nc3ccccc32)cc1F | 71.8 | – | – | – | –
Cc1cc(C)cc(NC(=O)Cn2c(-c3nonc3N)nc3ccccc32)c1 | 109 | >4 | >4 | >4 | –
Nc1nonc1-c1nc2ccccc2[nH]1 | 103 | >4 | >4 | 2 | –
Nc1nonc1-c1nc2ccccc2n1Cc1cc2c(cc1Cl)OCO2 | 88.3 | >4 | >4 | >4 | –
COc1cc2c(c(OC)c1OC)-c1ccc(OC)c(=O)cc1[C@@H](NC(C)=O)CC2 [COLCHICINE] | – | 100 | 50 | 50 | Activity (Paracentrotus lividus [6]): Active; GI50 [5]: 132 nM
Nc1nonc1-c1nc2ccccc2n1Cc1cccc2ccccc12 | – | – | – | – | IC50 (Tubulin): 7030 nM

SMILES | growth at 10 µM [1] [%] | EC (Paracentrotus lividus [2]) [µM] | EC (Paracentrotus lividus [3]) [µM] | EC (Paracentrotus lividus [4]) [µM] | also measured
CC(=O)Nc1nonc1-c1nc2ccccc2n1Cc1cccc(C(F)(F)F)c1 | 82.2 | >4 | >4 | >4 | –
Nc1nonc1-c1nc2ccccc2n1Cc1cccc(Br)c1 | – | – | – | – | IC50 (Tubulin): 2040 nM
COc1ccc(Cn2c(-c3nonc3NC(C)=O)nc3ccccc32)cc1 | 85 | >4 | >4 | >4 | –
Nc1nonc1-c1nc2c(Cl)cccc2[nH]1 | 99.8 | >4 | >4 | 1 | –
Nc1nonc1-c1nc2ccccc2n1Cc1cc2c(cc1Br)OCO2 | 86.1 | >4 | >4 | >4 | –
Nc1nonc1-c1nc2cc(F)ccc2[nH]1 | 97.8 | >4 | >5 | 2 | –
CC(=O)Nc1nonc1-c1nc2ccccc2n1Cc1ccncc1 | 101 | >4 | >5 | >4 | –
N#Cc1ccc(Cn2c(-c3nonc3N)nc3ccccc32)cc1 | 79.8 | >4 | >4 | 4 | –
O=C(Nc1nonc1-c1nc2ccccc2n1Cc1ccncc1)c1ccncc1 | 97.1 | >4 | >4 | >4 | –
CC(=O)Nc1nonc1-c1nc2ccccc2n1Cc1ccc(C(C)(C)C)cc1 | 73.5 | – | – | – | –
Nc1nonc1-c1nc2ccccc2n1CC(=O)Nc1ccc2c(c1)COC2=O | 80.8 | 4 | >4 | 2 | –
N#CCn1c(-c2nonc2N)nc2ccccc21 | 102 | >4 | >4 | >4 | –
Nc1nonc1-c1nc2ccccc2n1Cc1ccccn1 | 89.3 | >4 | >4 | 2 | –
CCC(=O)Nc1nonc1-c1nc2ccccc2n1Cc1ccc(F)cc1Cl | 64.5 | >4 | >4 | >4 | –
C#CCn1c(-c2nonc2N)nc2ccccc21 | 99.6 | >4 | >4 | >4 | –
COc1ccc2[nH]c(-c3nonc3-n3cccc3)nc2c1 | 104 | >4 | >4 | 2 | –
CC(=O)Nc1nonc1-c1nc2ccccc2n1Cc1ccc(C#N)cc1 | 94.1 | >4 | >4 | >4 | –
COc1ccc2[nH]c(-c3nonc3N)nc2c1 | 101 | >4 | >5 | 0.5 | –
CC[C@]1(O)C[C@@H]2CN(CCc3c([nH]c4ccccc34)[C@@](C(=O)OC)(c3cc4c(cc3OC)N(C)[C@H]3[C@@](O)(C(=O)OC)[C@H](OC(C)=O)[C@]5(CC)C=CCN6CC[C@]43[C@@H]65)C2)C1 [VINBLASTINE] | – | 0.2 | 2 | 0.1 | Activity (Paracentrotus lividus [6]): Active; TGI (RXF 393): 50 nM; GI50 (RXF 393; read-out: GI50): 1 nM; TGI (MDA-MB-435): 0.25 nM; GI50 (MDA-MB-435; read-out: GI50): 0.25 nM; CC50 (MDA-MB-435; read-out: LC50 (the source's name)): 1 nM; TGI (SF-539): 2.5 nM; GI50 (SF-539; read-out: GI50): 0.6 nM; GI50 [5]: 1.37 nM; TGI ([7]; OVCAR-8): 320 nM; GI50 ([7]; OVCAR-8, read-out: GI50): 1.6 nM; CC50 ([7]; OVCAR-8, read-out: LC50 (the source's name)): 2000 nM; TGI ([8]; OVCAR-3): 1.6 nM; GI50 ([8]; OVCAR-3, read-out: GI50): 0.3 nM; CC50 ([8]; OVCAR-3, read-out: LC50 (the source's name)): 500 nM; TGI [9]: 790 nM; GI50 ([9]; read-out: GI50): 100 nM

SMILES | growth at 10 µM [1] [%] | EC (Paracentrotus lividus [2]) [µM] | EC (Paracentrotus lividus [3]) [µM] | EC (Paracentrotus lividus [4]) [µM] | also measured
Nc1nonc1-c1nc2ccccc2n1Cc1cccc(F)c1 | – | >4 | >4 | 0.5 | IC50 (Tubulin): 7900 nM
Nc1nc(N)nc(Cn2c(-c3nonc3N)nc3ccccc32)n1 | 102 | >4 | >4 | >4 | –
Nc1nonc1-c1nc2cc(Cl)ccc2[nH]1 | 97.1 | >4 | >5 | 2 | –
Cn1c(-c2nonc2NC(=O)c2ccc(F)cc2)nc2ccccc21 | 99.5 | – | – | – | –
CC(=O)Nc1nonc1-c1nc2ccccc2n1Cc1ccccn1 | 104 | >4 | >4 | >4 | –
Nc1nonc1-c1nc2ccccc2n1CC(=O)Nc1ccccc1Cl | – | – | – | – | IC50 (Tubulin): 7360 nM
COc1ccc(Cn2c(-c3nonc3N)nc3cc(C(F)(F)F)ccc32)cc1 | 81.1 | >4 | >4 | >4 | –
Cc1cccc(C)c1NC(=O)Cn1c(-c2nonc2N)nc2ccccc21 | 90.2 | >4 | >4 | >4 | –
Nc1nonc1-c1nc2ccccc2n1Cc1c(F)cccc1Cl | 91.9 | >4 | >4 | >4 | –
Nc1nonc1-c1nc2ccccc2n1Cc1ccc(Cl)cc1 | 85 | >4 | >4 | >4 | –
COc1ccc(NC(=O)Cn2c(-c3nonc3N)nc3ccccc32)cc1Cl | 100 | >4 | >4 | >4 | –
Nc1nonc1-c1nc2ccccc2n1Cc1nnn[nH]1 | 103 | >4 | >4 | >4 | –
CC(=O)Nc1nonc1-c1nc2ccccc2n1Cc1ccc(Cl)cc1Cl | 76.7 | – | – | – | –
Nc1nonc1-c1nc2ccccc2n1Cc1ccncc1 | 97 | – | – | – | –
c1ccc2[nH]c(-c3nonc3-n3cccc3)nc2c1 | 104 | >4 | >4 | >4 | –
N#CCCNc1nonc1-c1nc2ccccc2n1CC(=O)c1ccc(N)cc1 [AVANBULIN] | – | – | – | – | GI50 [5]: 6.5 nM
Nc1nonc1-c1nc2ccccc2n1Cc1cccc(C(F)(F)F)c1 | – | – | – | – | IC50 (Tubulin): 13270 nM
Nc1nonc1-c1nc2ccccc2n1CC(=O)Nc1ccc(OC(F)(F)F)cc1 | 105 | >4 | >4 | 4 | –
